Assay results as given in ChEMBL document CHEMBL2150863, “Synthesis pharmacological evaluation and docking studies of pyrimidine derivatives” (Eur J Med Chem, 2012).
Values after ≈ are worked out from the molar mass of the structure shown.

Columns and labels:
Rattus norvegicus [1] = assay: Antiinflammatory activity in rat assessed as inhibition of carrageenan-induced paw edema at 10 mg/kg, po administered 30 mins prior to carrageenan-challenge after 1 hr relative to vehicle-treated control; format: functional
How it was run: (§1)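 Rats of 150–200 g, six per group. Oral dosing at 10 mg/kg as a suspension; controls receive 1% carboxymethylcellulose. After 30 min, 0.1 mL of 1% w/v carrageenan is injected into the left hind paw. Paw volume is measured by mercury displacement. Inhibition = (1 − Vt/Vc) × 100 from edema volumes; mean ± SEM.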

Escherichia coli = assay: Antibacterial activity against Escherichia coli MTCC 4351 after 24 hrs by tube dilution method; format: functional; details: MTCC 4351, 24 h
How it was run: (§2)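 Tube dilution in Mueller-Hinton broth at pH 7.4. Two-fold serial dilutions from 1000 to 0.97 in 10% DMSO, with a DMSO-only inoculated control. Inoculum matched visually to a McFarland standard of about 1.5 × 10⁸ cells/mL. Incubation at 37 ± 1 °C for 24 h. MIC is the lowest concentration giving no growth; duplicate determinations, averaged.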

Pseudomonas aeruginosa = assay: Antibacterial activity against Pseudomonas aeruginosa MTCC 424 after 24 hrs by tube dilution method; format: functional; details: MTCC 424, 24 h; how it was run: as §2
Candida albicans = assay: Antifungal activity against Candida albicans MTCC 183 after 48 hrs by tube dilution method; format: functional; details: MTCC 183, 48 h
How it was run: (§3)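 Tube dilution in Sabouraud dextrose broth at pH 7.4. Two-fold serial dilutions from 1000 to 0.97 in 10% DMSO, with a solvent control. Inoculum matched visually to a McFarland standard of about 1.5 × 10⁸ cells/mL. Incubation at 25 ± 1 °C for 48 h. MIC is the tube showing no fungal growth; duplicate determinations, averaged.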

Rattus norvegicus [2] = assay: Antiinflammatory activity in rat assessed as inhibition of carrageenan-induced paw edema at 10 mg/kg, po administered 30 mins prior to carrageenan-challenge after 4 hrs relative to vehicle-treated control; format: functional; how it was run: as §1
Rattus norvegicus [3] = assay: Antiinflammatory activity in rat assessed as inhibition of carrageenan-induced paw edema at 10 mg/kg, po administered 30 mins prior to carrageenan-challenge after 2 hrs relative to vehicle-treated control; format: functional; how it was run: as §1
Rattus norvegicus [4] = assay: Antiinflammatory activity in rat assessed as inhibition of carrageenan-induced paw edema at 10 mg/kg, po administered 30 mins prior to carrageenan-challenge after 3 hrs relative to vehicle-treated control; format: functional; how it was run: as §1
Aspergillus niger = assay: Antifungal activity against Aspergillus niger MTCC 282 after 48 hrs by tube dilution method; format: functional; details: MTCC 282, 48 h; how it was run: as §3
Bacillus subtilis = assay: Antibacterial activity against Bacillus subtilis MTCC 441 after 24 hrs by tube dilution method; format: functional; details: MTCC 441, 24 h; how it was run: as §2
Staphylococcus aureus = assay: Antibacterial activity against Staphylococcus aureus MTCC 3160 after 24 hrs by tube dilution method; format: functional; details: MTCC 3160, 24 h; how it was run: as §2
Mus musculus = assay: Analgesic activity in mouse assessed as inhibition of acetic-acid induced writhing at 10 mg/kg administered 15 mins prior to acetic acid-challenge measured for 15 mins relative to vehicle-treated control; format: functional
How it was run: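 Mice, at least six per group. Test compounds given at 10 mg/kg; acetic acid solution given 15 min later. Writhing is scored as abdominal contractions, trunk twists and hind-limb extensions. Percent inhibition of pain = (1 − Vt/Vc) × 100, where Vt and Vc are mean writhing counts in the treated and control groups.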

Rattus norvegicus [5] = assay: Ulcerogenic activity in Wistar albino rat assessed as ulcer index at 10 mg/kg, ip administered QD for 3 days; format: toxicity, organism-based; set-up: dose 10 mg/kg, route intraperitoneal; details: in vivo, 72 h
How it was run: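 Wistar rats of either sex, 150–200 g, six per group. Given 10 mg/kg ip once daily for 3 days; controls receive 10% v/v Tween 80. Fasted 36 h, then pylorus ligated on day 4. Killed 4 h after ligation; stomach opened along the greater curvature and ulcer index scored; mean ± SEM.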

| Structure (SMILES) | inhibition in vivo at 10 mg/kg (Rattus norvegicus [1]) [%] | MIC (Escherichia coli) [µg/mL] | MIC (Pseudomonas aeruginosa) [µg/mL] | MIC (Candida albicans) [µg/mL] | inhibition in vivo at 10 mg/kg (Rattus norvegicus [2]) [%] | inhibition in vivo at 10 mg/kg (Rattus norvegicus [3]) [%] | inhibition in vivo at 10 mg/kg (Rattus norvegicus [4]) [%] | MIC (Aspergillus niger) [µg/mL] | MIC (Bacillus subtilis) [µg/mL] | MIC (Staphylococcus aureus) [µg/mL] | inhibition in vivo at 10 mg/kg (Mus musculus) [%] | UI (Rattus norvegicus [5]) |
| --- | --- | --- | --- | --- | --- | --- | --- | --- | --- | --- | --- | --- |
| O=C1N=C(C2C(=O)c3ccccc3C2=O)CC(c2ccc([N+](=O)[O-])cc2)N1 (stereo not given) | 16 | 500 (≈ 1380 µM) | 250 (≈ 688 µM) | 500 (≈ 1380 µM) | 18 | 26 | 19 | 500 (≈ 1380 µM) | 250 (≈ 688 µM) | 125 (≈ 344 µM) | 38 |  |
| O=C1N=C(C2C(=O)c3ccccc3C2=O)CC(c2ccccc2O)N1 (stereo not given) | 24 | 500 (≈ 1500 µM) | 125 (≈ 374 µM) | 250 (≈ 748 µM) | 16 | 22 | 19 | 500 (≈ 1500 µM) | 250 (≈ 748 µM) | 125 (≈ 374 µM) | 37 |  |
| CN(C)c1ccc(C2CC(C3C(=O)c4ccccc4C3=O)=NC(=O)N2)cc1 (stereo not given) | 15 | 125 (≈ 346 µM) | 62.5 (≈ 173 µM) | 500 (≈ 1380 µM) | 16 | 29 | 20 | 500 (≈ 1380 µM) | 125 (≈ 346 µM) | 125 (≈ 346 µM) | 52 |  |
| OC(Cn1cncn1)(Cn1cncn1)c1ccc(F)cc1F [FLUCONAZOLE] |  |  |  | 7.8 (≈ 25.5 µM) |  |  |  | 7.8 (≈ 25.5 µM) |  |  |  |  |
| COc1ccc(C2CC(C3C(=O)c4ccccc4C3=O)=NC(=O)N2)cc1 (stereo not given) | 22 | 250 (≈ 718 µM) | 250 (≈ 718 µM) | 250 (≈ 718 µM) | 10 | 21 | 22 | 250 (≈ 718 µM) | 125 (≈ 359 µM) | 500 (≈ 1440 µM) | 31 |  |
| O=C1N=C(C2C(=O)c3ccccc3C2=O)CC(/C=C/c2ccccc2)N1 (stereo not given) | 17 | 125 (≈ 363 µM) | 250 (≈ 726 µM) | 250 (≈ 726 µM) | 16 | 32 | 18 | 250 (≈ 726 µM) | 125 (≈ 363 µM) | 62.5 (≈ 181 µM) | 16 |  |
| O=C1N=C(C2C(=O)c3ccccc3C2=O)CC(c2ccco2)N1 (stereo not given) | 18 | 31.2 (≈ 101 µM) | 500 (≈ 1620 µM) | 62.5 (≈ 203 µM) | 7 | 25 | 20 | 62.5 (≈ 203 µM) | 31.2 (≈ 101 µM) | 62.5 (≈ 203 µM) | 25 |  |
| O=C1N=C(C2C(=O)c3ccccc3C2=O)CC(c2cccc([N+](=O)[O-])c2)N1 (stereo not given) | 27 | 250 (≈ 688 µM) | 250 (≈ 688 µM) | 500 (≈ 1380 µM) | 12 | 36 | 21 | 125 (≈ 344 µM) | 250 (≈ 688 µM) | 125 (≈ 344 µM) | 36 |  |
| O=C1N=C(C2C(=O)c3ccccc3C2=O)CC(c2c[nH]c3ccccc23)N1 (stereo not given) | 19 | 250 (≈ 700 µM) | 125 (≈ 350 µM) | 500 (≈ 1400 µM) | 12 | 21 | 12 | 125 (≈ 350 µM) | 250 (≈ 700 µM) | 250 (≈ 700 µM) | 21 |  |
| O=C1N=C(C2C(=O)c3ccccc3C2=O)CC(c2ccccc2[N+](=O)[O-])N1 (stereo not given) | 11 | 31.2 (≈ 85.9 µM) | 250 (≈ 688 µM) | 500 (≈ 1380 µM) | 32 | 30 | 26 | 500 (≈ 1380 µM) | 250 (≈ 688 µM) | 125 (≈ 344 µM) | 35 |  |
| COc1ccc2c(c1)c(CC(=O)O)c(C)n2C(=O)c1ccc(Cl)cc1 [INDOMETHACIN] | 23 |  |  |  | 34 | 48 | 39 |  |  |  | 55 | 1.7 |
| O=C1N=C(C2C(=O)c3ccccc3C2=O)CC(c2ccccc2)N1 (stereo not given) | 20 | 62.5 (≈ 196 µM) | 125 (≈ 393 µM) | 500 (≈ 1570 µM) | 11 | 33 | 21 | 500 (≈ 1570 µM) | 250 (≈ 785 µM) | 125 (≈ 393 µM) | 31 |  |
| COc1cc(C2CC(C3C(=O)c4ccccc4C3=O)=NC(=O)N2)ccc1O (stereo not given) | 20 | 500 (≈ 1370 µM) | 250 (≈ 686 µM) | 250 (≈ 686 µM) | 11 | 33 | 26 | 125 (≈ 343 µM) | 250 (≈ 686 µM) | 125 (≈ 343 µM) | 28 |  |
| CC1(C)S[C@@H]2[C@H](NC(=O)[C@H](N)c3ccccc3)C(=O)N2[C@H]1C(=O)O [AMPICILLIN] |  | 3.9 (≈ 11.2 µM) | 3.9 (≈ 11.2 µM) |  |  |  |  |  | 3.9 (≈ 11.2 µM) | 3.9 (≈ 11.2 µM) |  |  |
| O=C1N=C(C2C(=O)c3ccccc3C2=O)CC(c2ccc(Cl)cc2)N1 (stereo not given) | 15 | 125 (≈ 354 µM) | 62.5 (≈ 177 µM) | 125 (≈ 354 µM) | 34 | 19 | 31 | 125 (≈ 354 µM) | 31.2 (≈ 88.4 µM) | 125 (≈ 354 µM) | 44 | 1.28 |
